Measurements from ChEMBL document CHEMBL1126129, “Flavones. 3. Synthesis, biological activities, and conformational analysis of isoflavone derivatives and related compounds” (1992).
Active and inactive are the calls of the source. The calls are words filed in the database; no cut-off is given here.

Legend:
Rattus norvegicus [1] = experiment: Antihypertensive activity was measured as decrease in systolic blood pressure in spontaneously hypertensive rats at 75 mg/kg, po 2 hours after dosing; NS denotes not significant; type: functional, organism-based; set-up: dose 75 mg/kg; conditions: Artery
Method in brief: (§1)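 Male spontaneously hypertensive rats (Wistar-Kyoto strain), five per dose group. Systolic arterial pressure measured by indirect tail cuff. Dosing was 75 mg/kg po, or 30 mg/kg iv for one analog. Percentage fall in systolic pressure recorded at stated hours after dosing. Significance vs control at p < 0.05; non-significant falls flagged.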

Rattus norvegicus [2] = experiment: Antihypertensive activity was measured as decrease in systolic blood pressure in spontaneously hypertensive rats at 75 mg/kg, po 24 hours after dosing; NS denotes not significant; type: functional, organism-based; set-up: dose 75 mg/kg; conditions: Artery; method in brief: as §1
Rattus norvegicus [3] = experiment: Antihypertensive activity was measured as decrease in systolic blood pressure in spontaneously hypertensive rats at 75 mg/kg, po 5 hours after dosing; NS denotes not significant; type: functional, organism-based; set-up: dose 75 mg/kg; conditions: Artery; method in brief: as §1
Rattus norvegicus [4] = experiment: Antihypertensive activity was measured as decrease in systolic blood pressure in spontaneously hypertensive rats at 75 mg/kg, po 7.5 hours after dosing; type: functional, Artery; method in brief: as §1
Rattus norvegicus [5] = experiment: In vivo inhibition of carrageenan-induced paw oedema in rats following 50 mg/kg administration.; type: functional
Method in brief: (§2)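 Male Sprague-Dawley rats, housed 1 week, 160-200 g at test, groups of six. Dosed orally in 0.5% aqueous methocel 2 h before carrageenan challenge; controls got vehicle. Paw volume measured by mercury plethysmometer immediately and 3 h later. % inhibition = (Δcontrol − Δtest)/Δcontrol × 100, compared with control by analysis of variance. Usually one experiment per compound.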

Rattus norvegicus [6] = experiment: Antihypertensive activity was measured as decrease in systolic blood pressure in spontaneously hypertensive rats at 75 mg/kg, po 7.5 hours after dosing; NS denotes not significant; type: functional, organism-based; set-up: dose 75 mg/kg; conditions: Artery; method in brief: as §1
Rattus norvegicus [7] = experiment: Antihypertensive activity was measured as decrease in systolic blood pressure in spontaneously hypertensive rats at 75 mg/kg, po 2 hours after dosing; type: functional, Artery; method in brief: as §1
Rattus norvegicus [8] = experiment: Antihypertensive activity was measured as decrease in systolic blood pressure in spontaneously hypertensive rats at 75 mg/kg, po 24 hours after dosing; type: functional, Artery; method in brief: as §1
Rattus norvegicus [9] = experiment: Antihypertensive activity was measured as decrease in systolic blood pressure in spontaneously hypertensive rats at 75 mg/kg, po 5 hours after dosing; type: functional, Artery; method in brief: as §1
Rattus norvegicus [10] = experiment: Antiinflammatory activity was measured as %inhibition of carrageenan-induced paw edema in male rats at 25 mg/kg dose; type: functional; method in brief: as §2
Rattus norvegicus [11] = experiment: Antiinflammatory activity was measured as %inhibition of carrageenan-induced paw edema in male rats at 50 mg/kg dose; type: functional; method in brief: as §2
Rattus norvegicus [12] = experiment: Antiinflammatory activity was measured as inhibition of carrageenan-induced paw edema in male rats at 4 mg/kg dose; type: functional; method in brief: as §2
Rattus norvegicus [13] = experiment: Antiinflammatory activity was measured as inhibition of carrageenan-induced paw edema in male rats at 25 mg/kg dose; type: functional; method in brief: as §2
Rattus norvegicus [14] = experiment: Antihypertensive activity was measured as decrease in systolic blood pressure in spontaneously hypertensive rats at 30 mg/kg, iv 2 hours after dosing; NS denotes not significant; type: functional, organism-based; set-up: dose 30 mg/kg; conditions: Artery; method in brief: as §1

Structure (SMILES) | Decrease in SBP (Rattus norvegicus [1]) | Decrease in SBP (Rattus norvegicus [4]) [%] | inhibition in vivo at 50 mg/kg (Rattus norvegicus [5]) [%] | Decrease in SBP (Rattus norvegicus [9]) [%] | also measured
CC(C)NCC(O)COc1ccc2c(=O)c(-c3ccccc3)c(-c3ccco3)oc2c1 (stereo not drawn) | inactive | 15 | 19 |  | Decrease in SBP (Rattus norvegicus [2]): inactive; Decrease in SBP (Rattus norvegicus [3]): inactive
CCCCCNCCCOc1ccc2c(=O)cc(-c3ccccc3)oc2c1 |  |  | -9 |  | 
CN(C)CCCOc1ccc2c(=O)cc(-c3ccccc3)oc2c1 |  |  | 13 |  | 
O=c1cc(-c2ccccc2)oc2cc(OCCCNC3CCCCCCC3)ccc12 |  |  | 26 |  | 
CCCNCCCOc1ccc2c(=O)cc(-c3ccccc3)oc2c1 |  |  | 18 |  | 
Cc1oc2cc(OCC(O)CN(C)C(C)C)ccc2c(=O)c1-c1ccccc1 (stereo not drawn) | inactive |  | 19 |  | Decrease in SBP (Rattus norvegicus [2]): inactive; Decrease in SBP (Rattus norvegicus [3]): inactive; Decrease in SBP (Rattus norvegicus [6]): inactive
CC(C)NCC(O)COc1ccc2c(=O)c(-c3ccccc3)c(-c3ccccc3)oc2c1 (stereo not drawn) |  | 30 |  | 23 | Decrease in SBP (Rattus norvegicus [7]): 15%; Decrease in SBP (Rattus norvegicus [8]): 34%; inhibition in vivo at 25 mg/kg (Rattus norvegicus [10]): 32%; inhibition in vivo at 50 mg/kg (Rattus norvegicus [11]): 24.6%
CC(C)NCC(O)COc1ccc2c(=O)c(-c3ccccc3)c(C(F)(F)F)oc2c1 (stereo not drawn) | inactive | 16 | 28 | 16 | Decrease in SBP (Rattus norvegicus [8]): 20%
CC(C)NCC(O)COc1ccc2c(=O)c(-c3ccccc3)c(C3CCCCC3)oc2c1 (stereo not drawn) | inactive |  | 24 |  | Decrease in SBP (Rattus norvegicus [2]): inactive; Decrease in SBP (Rattus norvegicus [3]): inactive; Decrease in SBP (Rattus norvegicus [6]): inactive
COc1ccc2c(c1)c(CC(=O)O)c(C)n2C(=O)c1ccc(Cl)cc1 [INDOMETHACIN] |  |  |  |  | Inhibition (Rattus norvegicus [12]): 44.6%
CC(C)NCC(O)COc1ccc2c(=O)c(-c3ccccc3)coc2c1 (stereo not drawn) | inactive | 14 | 33 | 11 | Decrease in SBP (Rattus norvegicus [8]): 21%
O=c1cc(-c2ccccc2)oc2cc(OCCCNC3CCCC3)ccc12 |  |  | 21 |  | 
CC(C)(C)NCCCOc1ccc2c(=O)cc(-c3ccccc3)oc2c1 |  |  | 34 |  | 
O=c1c(-c2ccccc2)coc2cc(OCC(O)CNC3CCCCCCC3)ccc12 (stereo not drawn) | inactive |  | 21 |  | Decrease in SBP (Rattus norvegicus [2]): inactive; Decrease in SBP (Rattus norvegicus [3]): inactive; Decrease in SBP (Rattus norvegicus [6]): inactive; inhibition in vivo at 25 mg/kg (Rattus norvegicus [13]): 41%
CC(C)NCC(O)COc1ccc2c(=O)c(-c3ccccc3)c(Cc3ccccc3)oc2c1 (stereo not drawn) | inactive |  | -3.4 |  | Decrease in SBP (Rattus norvegicus [2]): inactive; Decrease in SBP (Rattus norvegicus [3]): inactive; Decrease in SBP (Rattus norvegicus [6]): inactive
CC(C)NCC(O)COc1ccc2c(=O)cc(-c3ccccc3)oc2c1 (stereo not drawn) |  | 23 |  | 18 | Decrease in SBP (Rattus norvegicus [7]): 12%; Decrease in SBP (Rattus norvegicus [8]): 16%; inhibition in vivo at 50 mg/kg (Rattus norvegicus [11]): 14.5%
CC(C)NCCCOc1ccc2c(=O)cc(-c3ccccc3)oc2c1 |  |  | 41 |  | 
Cc1oc2cc(OCC(O)CNC(C)C)ccc2c(=O)c1-c1ccccc1 (stereo not drawn) | inactive | 19 | 19 | 12 | Decrease in SBP (Rattus norvegicus [8]): 17%
Cc1oc2cc(OCC(O)C[N+](C)(C)C(C)C)ccc2c(=O)c1-c1ccccc1.[I-] (stereo not drawn) | inactive | 0.1 | 36 |  | Decrease in SBP (Rattus norvegicus [2]): inactive; Decrease in SBP (Rattus norvegicus [3]): inactive
CCCNCC(O)COc1cccc2c(=O)c(-c3ccccc3)coc12 (stereo not drawn) |  |  |  |  | Decrease in SBP (Rattus norvegicus [14]): inactive
COc1c(-c2ccccc2)oc2cc(OCCCNC(C)C)ccc2c1=O |  |  | -2 |  | 
Clc1cccc(Cl)c1NC1=NCCN1 [CLONIDINE] |  |  |  | 15 | 
CC(C)NCC(O)COc1ccc2c(=O)c(-c3ccccc3)c(C(C)C)oc2c1 (stereo not drawn) |  | 25 | 28 | 20 | Decrease in SBP (Rattus norvegicus [7]): 18%; Decrease in SBP (Rattus norvegicus [8]): 15%
CCCNCC(O)COc1ccc2c(=O)c(-c3ccccc3)c(C(F)(F)F)oc2c1 (stereo not drawn) | inactive | 12 | 22 | 11 | Decrease in SBP (Rattus norvegicus [8]): 17%
